In paper PMC6195466 (Cell chemical biology, 2018):
Where two headings read alike, the source gives them in different places.

Tests used:
TLR7 = biological target: T1, TLR7 (Homo sapiens, UniProt Q9NYK1); assay: TLR selectivity assay; format: cell-based; conditions: HEK-Blue hTLR7 cells, R848 1 μg/mL
T1 sequence (Q9NYK1 27-1049): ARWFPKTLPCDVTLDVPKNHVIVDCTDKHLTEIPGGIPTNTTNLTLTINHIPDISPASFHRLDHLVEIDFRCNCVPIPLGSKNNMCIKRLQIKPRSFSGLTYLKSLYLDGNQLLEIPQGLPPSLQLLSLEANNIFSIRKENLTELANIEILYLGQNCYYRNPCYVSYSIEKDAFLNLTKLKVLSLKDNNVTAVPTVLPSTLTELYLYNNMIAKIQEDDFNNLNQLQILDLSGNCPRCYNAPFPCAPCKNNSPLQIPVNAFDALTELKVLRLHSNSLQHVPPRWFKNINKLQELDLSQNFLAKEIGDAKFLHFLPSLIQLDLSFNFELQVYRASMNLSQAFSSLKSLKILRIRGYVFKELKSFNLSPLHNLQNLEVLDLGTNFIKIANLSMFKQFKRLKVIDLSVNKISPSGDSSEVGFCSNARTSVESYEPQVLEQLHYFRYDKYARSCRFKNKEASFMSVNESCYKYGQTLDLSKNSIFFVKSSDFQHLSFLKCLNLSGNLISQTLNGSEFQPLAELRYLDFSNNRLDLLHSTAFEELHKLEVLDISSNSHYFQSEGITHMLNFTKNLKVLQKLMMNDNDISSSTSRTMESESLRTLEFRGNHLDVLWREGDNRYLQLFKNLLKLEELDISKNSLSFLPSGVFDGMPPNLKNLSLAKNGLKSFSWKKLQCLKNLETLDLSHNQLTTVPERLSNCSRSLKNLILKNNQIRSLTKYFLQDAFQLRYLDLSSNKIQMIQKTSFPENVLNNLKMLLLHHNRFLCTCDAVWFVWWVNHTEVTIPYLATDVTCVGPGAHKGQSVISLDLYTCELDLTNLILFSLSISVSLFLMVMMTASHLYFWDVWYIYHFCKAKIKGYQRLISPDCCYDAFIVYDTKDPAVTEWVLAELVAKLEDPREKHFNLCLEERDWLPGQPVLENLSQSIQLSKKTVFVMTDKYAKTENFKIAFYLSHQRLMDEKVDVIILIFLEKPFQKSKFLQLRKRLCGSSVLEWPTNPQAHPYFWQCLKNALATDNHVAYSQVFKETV
How it was run: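 HEK-Blue hTLR7 cells were seeded at 7.5 × 10^4 cells/well in DMEM with 10% heat-inactivated FBS. Cells received R848 (1 μg/mL) with varied test-compound concentrations for 24 h at 37 °C, 5% CO2. Supernatant SEAP was developed with Quanti-Blue (30 min–1 h, 37 °C) and read at 620 nm. Normalised with R848-only as 100% and untreated as 0% activation. Three biological replicates, each in triplicate.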

mouse TLR9 = biological target: T2, mouse TLR9 (Mus musculus, UniProt Q9EQU3); assay: IL-12p40 production in splenocytes from hTLR8tg/TLR7-KO mice, TLR9 agonist 1018; format: cell-based; conditions: 1018 7.1 ug/mL
T2 sequence (Q9EQU3 26-1032): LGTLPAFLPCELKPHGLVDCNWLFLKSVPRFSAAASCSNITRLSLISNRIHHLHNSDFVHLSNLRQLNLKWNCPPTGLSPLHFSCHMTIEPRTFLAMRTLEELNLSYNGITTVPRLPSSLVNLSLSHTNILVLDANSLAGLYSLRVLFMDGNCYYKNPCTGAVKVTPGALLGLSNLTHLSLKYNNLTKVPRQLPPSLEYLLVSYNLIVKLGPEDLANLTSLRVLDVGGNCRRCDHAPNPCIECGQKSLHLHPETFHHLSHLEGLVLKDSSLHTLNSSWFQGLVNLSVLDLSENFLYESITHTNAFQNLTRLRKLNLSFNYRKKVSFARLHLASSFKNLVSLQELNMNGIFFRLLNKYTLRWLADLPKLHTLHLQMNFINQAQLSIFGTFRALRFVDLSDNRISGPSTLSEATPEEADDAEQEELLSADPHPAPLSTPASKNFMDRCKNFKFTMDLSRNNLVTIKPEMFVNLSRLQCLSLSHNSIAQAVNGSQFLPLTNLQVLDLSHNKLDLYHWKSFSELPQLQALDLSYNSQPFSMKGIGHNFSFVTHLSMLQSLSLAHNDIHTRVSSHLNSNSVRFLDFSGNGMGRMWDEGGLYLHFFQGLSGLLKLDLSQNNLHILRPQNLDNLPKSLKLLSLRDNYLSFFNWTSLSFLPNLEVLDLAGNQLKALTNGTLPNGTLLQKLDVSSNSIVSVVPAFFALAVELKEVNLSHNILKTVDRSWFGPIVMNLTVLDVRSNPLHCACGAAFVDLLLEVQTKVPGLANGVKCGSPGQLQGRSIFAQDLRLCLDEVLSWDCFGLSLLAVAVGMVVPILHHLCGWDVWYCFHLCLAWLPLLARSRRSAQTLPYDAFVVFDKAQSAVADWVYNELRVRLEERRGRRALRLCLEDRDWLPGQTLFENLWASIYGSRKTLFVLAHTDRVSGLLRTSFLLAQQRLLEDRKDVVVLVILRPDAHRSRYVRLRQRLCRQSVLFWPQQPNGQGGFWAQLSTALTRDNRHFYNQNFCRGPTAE
How it was run: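 Splenocytes from female […] mice carrying a human TLR8 transgene, prepared by straining and red-cell lysis. Incubated with a dilution series of test compound plus a constant amount of CpG phosphorothioate DNA oligonucleotide 1018 (TLR9 agonist) for 48 h. IL-12p40 measured in culture supernatants. Curves come from a single spleen.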

ectodomain of human TLR8 = conditions: read-out: dissociation constant (Kd), et al., cited from earlier work
nuclear NF-κB = format: cell-based, human; conditions: concentration of 500 nM, THP-1 cells, R848 1 μg/mL, Figure S2
How it was run: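 THP-1 cells were seeded at 2 × 10^6 cells/well and differentiated with PMA (100 ng/mL) for 24 h at 37 °C, 5% CO2. Medium was switched to unsupplemented RPMI, then R848 (1 μg/mL) plus test compound was added for 2 h. Nuclear fractions were extracted and quantified by BCA, run on 10% SDS-PAGE and blotted. Probed with anti-p65 (1:1000), then HRP anti-rabbit (1:10000), chemiluminescence. Lamin A/C was the nuclear control.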

| Compound | effect on TLR7 (TLR7) | activity against mouse TLR9 (mouse TLR9) | Kd (ectodomain of human TLR8; ITC, ectodomain of human TLR8, ref Zhang, 2018) [nM] | Kd (ectodomain of human TLR8; TLR8 and R848, ref Tanji, 2015) [nM] | reduction of nuclear NF-κB (nuclear NF-κB) |
| --- | --- | --- | --- | --- | --- |
| Cc1cc(-c2ccnc3cc(O)ccc23)ccc1O [CU-CPT9b] | not affected below ~μM concentration | no activity | 21 |  |  |
| CCOCc1nc2c(N)nc3ccccc3c2n1CC(C)(C)O [R848, reference compound] |  |  |  | 200 |  |
| COc1ccc2c(-c3ccc(O)c(C)c3)ccnc2c1 [CU-CPT9a] | not affected below ~μM concentration | no activity |  |  | significant reduction |
